# Test results as given in ChEMBL document CHEMBL4024792, “(N-Hydroxycarbonylbenylamino)quinolines as Selective Histone Deacetylase 6 Inhibitors Suppress Growth of Multiple Myeloma in Vitro and in Vivo” (J Med Chem, 2018).
# Active and inactive are the calls of the source. No cut-off for these calls is given here.
# What was measured:
# [1] = molecular target: T1, Protein deacetylase HDAC6 (Homo sapiens, UniProt Q9UBN7); assay: Inhibition of full length recombinant human N-terminal GST-tagged HDAC6 expressed in baculovirus infected insect cells using RHK-K(Ac)-AMC as substrate after 90 mins by fluorescence assay
# T1 sequence (Q9UBN7 whole entry): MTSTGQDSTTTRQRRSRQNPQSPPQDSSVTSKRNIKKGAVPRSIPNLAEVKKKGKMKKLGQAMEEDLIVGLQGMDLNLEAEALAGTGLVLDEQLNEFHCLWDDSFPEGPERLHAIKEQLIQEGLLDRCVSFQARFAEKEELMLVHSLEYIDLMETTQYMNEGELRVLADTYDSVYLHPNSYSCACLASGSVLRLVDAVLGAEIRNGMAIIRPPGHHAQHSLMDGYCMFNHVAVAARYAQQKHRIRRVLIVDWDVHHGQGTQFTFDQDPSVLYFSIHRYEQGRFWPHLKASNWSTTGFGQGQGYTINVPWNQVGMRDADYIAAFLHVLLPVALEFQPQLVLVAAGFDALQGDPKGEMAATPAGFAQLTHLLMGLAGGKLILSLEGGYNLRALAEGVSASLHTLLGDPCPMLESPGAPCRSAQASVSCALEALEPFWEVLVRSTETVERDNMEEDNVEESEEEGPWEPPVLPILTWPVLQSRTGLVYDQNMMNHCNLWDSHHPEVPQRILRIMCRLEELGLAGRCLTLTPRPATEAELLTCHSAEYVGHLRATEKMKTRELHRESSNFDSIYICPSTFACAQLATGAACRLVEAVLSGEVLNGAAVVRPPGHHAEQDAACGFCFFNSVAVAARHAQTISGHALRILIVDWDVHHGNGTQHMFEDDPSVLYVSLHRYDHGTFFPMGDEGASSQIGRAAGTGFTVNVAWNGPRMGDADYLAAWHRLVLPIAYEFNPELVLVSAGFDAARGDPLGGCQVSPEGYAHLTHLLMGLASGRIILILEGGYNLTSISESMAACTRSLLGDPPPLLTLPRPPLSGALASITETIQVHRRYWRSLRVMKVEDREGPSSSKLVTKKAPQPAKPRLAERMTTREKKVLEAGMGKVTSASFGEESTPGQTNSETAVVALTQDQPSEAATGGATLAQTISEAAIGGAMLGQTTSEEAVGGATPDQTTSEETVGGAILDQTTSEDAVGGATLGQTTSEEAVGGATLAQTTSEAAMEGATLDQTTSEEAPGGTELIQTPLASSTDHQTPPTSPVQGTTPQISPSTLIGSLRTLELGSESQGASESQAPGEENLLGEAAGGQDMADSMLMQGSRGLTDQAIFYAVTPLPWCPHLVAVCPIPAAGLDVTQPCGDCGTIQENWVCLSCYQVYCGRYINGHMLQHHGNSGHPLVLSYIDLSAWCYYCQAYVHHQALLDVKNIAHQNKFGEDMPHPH
# [2] = Apparent permeability from apical to basolateral side in human Caco2 cells at 10 uM after 2 hrs by LC-MS/MS analysis; type: ADME, cell-based; conditions: Caco-2
# Method in brief: (§1)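 Caco-2 cells seeded at 8.4 × 10^4 cells/cm2 on polycarbonate inserts for 21 days. For A→B, donor was apical (HBSS/MES pH 6.5, 10 µM compound) and receiver basolateral (HBSS/HEPES pH 7.4). For B→A, donor was basolateral (HBSS/HEPES pH 7.4, 10 µM) and receiver apical (HBSS/MES pH 6.5). Incubated at 37 °C for 2 h. Receiver sampled at 30, 60, 90 and 120 min, donor at 0 and 120 min.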
# [3] = Apparent permeability from basolateral to apical side in human Caco2 cells at 10 uM after 2 hrs by LC-MS/MS analysis; type: ADME, cell-based; conditions: Caco-2; method in brief: as §1
# [4] = Apparent permeability from apical to basolateral side in human Caco2 cells assessed as drug recovery at 10 uM after 2 hrs by LC-MS/MS analysis; type: ADME, cell-based; conditions: Caco-2, read-out: Drug recovery; method in brief: as §1
# [5] = Apparent permeability from basolateral to apical side in human Caco2 cells assessed as drug recovery at 10 uM after 2 hrs by LC-MS/MS analysis; type: ADME, cell-based; conditions: Caco-2, read-out: Drug recovery; method in brief: as §1
# [6] = Efflux ratio of apparent permeability from in human Caco2 cells at 10 uM after 2 hrs by LC-MS/MS analysis; type: ADME, cell-based; conditions: Caco-2; method in brief: as §1
# [7] = system: RPMI-8226; assay: Cell cycle arrest in human RPMI8226 cells assessed as accumulation at sub-G1 phase at 2.5 nM after 24 hrs by propidium iodide staining based flow cytometry (reference value: 12.25%); type: functional
# [8] = system: RPMI-8226; assay: Cell cycle arrest in human RPMI8226 cells assessed as accumulation at G0/G1 phase at 2.5 nM after 24 hrs by propidium iodide staining based flow cytometry (reference value: 44.67%); type: functional
# [9] = system: RPMI-8226; assay: Cell cycle arrest in human RPMI8226 cells assessed as accumulation at S phase at 2.5 nM after 24 hrs by propidium iodide staining based flow cytometry (reference value: 19.53%); type: functional
# [10] = system: RPMI-8226; assay: Cell cycle arrest in human RPMI8226 cells assessed as accumulation at G2/M phase at 2.5 nM after 24 hrs by propidium iodide staining based flow cytometry (reference value: 23.94%); type: functional
# [11] = system: U-266; assay: Cell cycle arrest in human U266 cells assessed as accumulation at G0/G1 phase at 2.5 nM after 24 hrs by propidium iodide staining based flow cytometry (reference value: 40.29%); type: functional
# [12] = system: U-266; assay: Cell cycle arrest in human U266 cells assessed as accumulation at S phase at 2.5 nM after 24 hrs by propidium iodide staining based flow cytometry (reference value: 14.05%); type: functional
# [13] = system: U-266; assay: Cell cycle arrest in human U266 cells assessed as accumulation at G2/M phase at 2.5 nM after 24 hrs by propidium iodide staining based flow cytometry (reference value: 35.13%); type: functional
# [14] = system: NCI-H929; assay: Cell cycle arrest in human NCI-H929 cells assessed as accumulation at sub-G1 phase at 2.5 nM after 24 hrs by propidium iodide staining based flow cytometry (reference value: 5.59%); type: functional
# [15] = system: NCI-H929; assay: Cell cycle arrest in human NCI-H929 cells assessed as accumulation at G0/G1 phase at 2.5 nM after 24 hrs by propidium iodide staining based flow cytometry (reference value: 49.39%); type: functional
# [16] = system: NCI-H929; assay: Cell cycle arrest in human NCI-H929 cells assessed as accumulation at S phase at 2.5 nM after 24 hrs by propidium iodide staining based flow cytometry (reference value: 13.5%); type: functional
# [17] = system: NCI-H929; assay: Cell cycle arrest in human NCI-H929 cells assessed as accumulation at G2/M phase at 2.5 nM after 24 hrs by propidium iodide staining based flow cytometry (reference value: 31.63%); type: functional
# [18] = system: RPMI-8226; assay: Induction of apoptosis in human RPMI8226 cells at 2.5 nM after 24 hrs by Annexin V/propidium iodide staining based flow cytometry; type: functional, cell-based
# [19] = system: U-266; assay: Induction of apoptosis in human U266 cells at 2.5 nM after 24 hrs by Annexin V/propidium iodide staining based flow cytometry; type: functional, cell-based
# [20] = system: NCI-H929; assay: Induction of apoptosis in human NCI-H929 cells at 2.5 nM after 24 hrs by Annexin V/propidium iodide staining based flow cytometry; type: functional, cell-based
# [21] = system: RPMI-8226; assay: Antitumor activity against human RPMI8226 cells xenografted in nude mouse assessed as tumor growth inhibition at 1 mg/kg, iv or ip administered once in week for 35 days relative to control; type: functional; conditions: RPMI-8226, 840 h, read-out: TGI
# Method in brief: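 RPMI 8226 cells (1 × 10^7) implanted s.c. in eight-week-old male nude mice. At mean tumor volume 200 mm3, mice randomized into four groups (n = 8). Caliper measurement every 3–4 days, volume L×W²/2. %TGI computed from treated versus control volume changes relative to time 0.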
# [22] = system: Mus musculus; assay: Toxicity in nude mouse xenografted with human RPMI8226 cells assessed as death at 1 mg/kg, iv or ip administered once in week for 35 days; type: organism-based; conditions: in vivo, 840 h
# Method in brief: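 Male nude mice, eight weeks old, received 1 × 10^7 RPMI 8226 cells subcutaneously. At a mean tumour volume of 200 mm3 they were randomised into four groups (n = 8). Dosing was 1 mg/kg i.v./i.p. once weekly, with vehicle 0.5% EtOH/0.5% Cremophor in 5% dextran. Treatment-related deaths were recorded, and caliper measurements were taken every 3–4 days.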
# [23] = system: RPMI-8226; assay: Antiproliferative activity against human RPMI8226 cells after 48 hrs by SRB assay; type: functional; conditions: RPMI-8226, 48 h
# Method in brief: (§2)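 Cells were exposed to test compounds at the indicated concentrations for 48 h. They were then fixed with 10% trichloroacetic acid, stained 30 min with 0.4% SRB in 1% AcOH, and washed with 1% AcOH. Bound dye was solubilized in 10 mM Tris base and OD read at 510 nm. Lines cultured in RPMI 1640 with 20% FBS and penicillin/streptomycin, 37°C, 5% CO2.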
# [24] = system: U-266; assay: Antiproliferative activity against human U266 cells after 48 hrs by SRB assay; type: functional; conditions: U-266, 48 h; method in brief: as §2
# [25] = system: NCI-H929; assay: Antiproliferative activity against human NCI-H929 cells after 48 hrs by SRB assay; type: functional; conditions: NCI-H929, 48 h; method in brief: as §2
# [26] = Antiproliferative activity against human HS5 cells after 48 hrs by SRB assay; type: cell-based; method in brief: as §2
compound,measurement,setting,value
O=C(NO)c1ccc(CNc2cccc3c2CCC3)cc1,IC50,[1],19.6 nM
O=C(/C=C/c1ccc(CNc2cccc3cccnc23)cc1)NO,IC50,[1],41.7 nM
O=C(NO)c1ccc(CNc2cccc3cn[nH]c23)cc1,IC50,[1],3.56 nM
O=C(/C=C/c1ccc(CNc2cccc3ncccc23)cc1)NO,IC50,[1],25.3 nM
O=C(NO)c1ccc(COc2cccc3cccnc23)cc1,IC50,[1],2.83 nM
O=C(NO)c1ccc(CNc2ccc3ccccc3n2)cc1,IC50,[1],4.24 nM
O=C(NO)c1ccc(C(=O)Nc2cccc3cccnc23)cc1,IC50,[1],265 nM
O=C(NO)c1ccc(CNc2ccc3cccnc3c2)cc1,IC50,[1],3.25 nM
Cc1ccc2cccc(NCc3ccc(C(=O)NO)cc3)c2n1,IC50,[1],11.4 nM
O=C(NO)c1ccc(CCc2cccc3cccnc23)cc1,IC50,[1],41.7 nM
O=C(NO)c1ccc(CNc2ccnc3ccccc23)cc1,IC50,[1],21.5 nM
O=C(NO)c1ccc(C(=O)Nc2cccc3ncccc23)cc1,IC50,[1],525 nM
O=C(NO)c1ccc(CNc2cncc3ccccc23)cc1,IC50,[1],2.31 nM
O=C(NO)c1ccc(CNc2cccc3cnccc23)cc1,IC50,[1],2.33 nM
O=C(NO)c1ccc(CSc2cccc3cccnc23)cc1,IC50,[1],9.48 nM
O=C(NO)c1ccc(CNc2cccc3c2CCCC3)cc1,IC50,[1],25.3 nM
O=C(NO)c1ccc(NCc2cccc3cccnc23)cc1,IC50,[1],7.4 nM
COC(=O)c1ccccc1-c1c2ccc(=N)cc-2oc2cc(N)ccc12.Cl [RHODAMINE123],"Papp A→B at 2 h, 10 µM",[2],1.16 ×10⁻⁶ cm/s
same,"Papp B→A at 2 h, 10 µM",[3],7.52 ×10⁻⁶ cm/s
same,"recovery at 2 h, 10 µM",[4],89.8%
same,"recovery at 2 h, 10 µM",[5],93.9%
same,"efflux ratio at 2 h, 10 µM",[6],6.5
O=C(NO)c1ccc(CNc2cccc3ccncc23)cc1,IC50,[1],3.35 nM
O=C(NO)c1ccc(CNc2ccc3ncccc3c2)cc1,IC50,[1],4.78 nM
O=C(NO)c1ccc(CNc2cccc3nccnc23)cc1,IC50,[1],5.89 nM
O=C(NO)c1ccc(CNc2cnc3ccccc3c2)cc1,IC50,[1],403 nM
CC(C)C[C@H](NC(=O)[C@H](Cc1ccccc1)NC(=O)c1cnccn1)B(O)O [BORTEZOMIB],Activity,[7],10.55%
same,Activity,[8],42.97%
same,Activity,[9],15.19%
same,Activity,[10],31.53%
same,Activity,[11],32.66%
same,Activity,[12],7.8%
same,Activity,[13],32.22%
same,Activity,[14],42.44%
same,Activity,[15],29.87%
same,Activity,[16],11.59%
same,Activity,[17],16.32%
same,Activity,[18],Active
same,Activity,[19],Active
same,Activity,[20],Active
same,inhibition in vivo at 1 mg/kg,[21],70.1%
same,Activity,[22],Toxic
O=C(CCCCCCNC(=O)c1cnc(N(c2ccccc2)c2ccccc2)nc1)NO [RICOLINOSTAT],GI50,[23],6400 nM
same,GI50,[24],> 100000 nM
same,GI50,[25],> 100000 nM
same,GI50 at 48 h,[26],> 100000 nM
O=C(NO)c1cccc(CNc2cccc3cccnc23)c1,IC50,[1],1130 nM
O=C(NO)c1ccc(Nc2cccc3cccnc23)cc1,IC50,[1],129 nM
